From PubChem BioAssay AID1424 (The Scripps Research Institute Molecular Screening Center, 2008)
Hit rate of the full screen: of about 220,000 compounds, about 390 (0.18%) were called active. This is one part of a sample in which actives are shown more often than they occur. Values without a mark were called inactive.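 Rule for the calls: active = activation above its plate's cutoff, the mean activation of test wells on that plate plus 3 SD (cut at about 19% in these data); inactive = the rest.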 Residues, ends and D or L forms follow the SMILES beside them. *: point of attachment. OPac = O=C(CO*)c1ccccc1; Bz = O=C(c1ccccc1)*

Test system: transient receptor potential cation channel N1 (TRPN1/NompC), Danio rerio
Assay: zebrafish TRPN1 channel agonists, primary screen, cell-based, HEK293, calcium fluorescence (AID 1424);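 note: 0% = DMSO alone and 100% = 87 µM carbachol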
Settings: HEK293 zebrafish TRPN1-YFP, Fluo-8 calcium fluorescence; at 3 µM; stronger effect = higher value; 100% = response to 87 µM carbachol
How it was run: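 Material – zebrafish TRPN1-YFP in HEK293 cells · Doses – 3 µM single point · Schedule – dye 1 h 37 °C plus 30 min RT · Signal – Fluo-8 calcium fluorescence, excitation 470-495 nm, emission 515-575 nm · Read-out – % activation versus carbachol response · Control set – carbachol high, DMSO low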

Which activation does the source give for `COc1ccc(-c2cn(-c3ccc(OC)cc3)c(=S)[nH]2)cc1` here?
The activation was -0.09%.

`COc1cc(OC)cc(C(=O)N[C@H](C(=O)OCC(=O)NC(C)c2ccccc2)C(C)C)c1` (stereo partly drawn) was tested. Which activation did it give?
Its activation is 46.5% (active).

For `O=c1[nH]c2c(c(=O)n1Cc1ccccc1)CCC2`, which activation is on record?
The activation was -0.42%.

How did the activation turn out when `Cc1cc(C)c(OCCN2CC(C)OC(C)C2)c(Br)c1` (stereo not drawn) was run?
Its activation is -2.75%.

With `CC(C)CC(CC(C)C)=NNC(=O)c1ccc(CSc2nncn2C)cc1` as the compound, how does the activation read?
The activation was -0.24%.

`COC(=O)C1=NN(c2ccccc2)C2C(=O)N(c3ccccc3OC)C(=O)C12` (stereo not drawn) was tested. Which activation did it give?
Its activation is -0.87%.

Which activation does the source give for `O=S(=O)(/N=C(/Nc1ccccc1)c1ccccc1)c1cccs1` here?
Its activation is -0.34%.

How did the activation turn out when `CCN(CC)C(=O)CC1(c2ccccc2OC)CCOC(C(C)C)C1` (stereo not drawn) was run?
The activation was -0.7%.

For `COc1cc(-c2cc(C(=O)OCC(=O)Nc3ccc4c(c3)OCO4)c3ccccc3n2)cc(OC)c1OC`, which activation is on record?
The activation was -1.87%.

Which activation does the source give for `COc1ccc(C(=O)N/N=C2\CCS(=O)(=O)c3ccc(F)cc32)cc1OC` here?
The activation was 2.13%.

With `O=C(CNC(=O)c1ccccc1)NCC(=O)OCC(=O)c1ccccc1` (Bz-Gly-Gly-OPac) as the compound, how does the activation read?
Its activation is 1.5%.

How did the activation turn out when `CC#CC[N+](C)(C)CCCCCC` was run?
The activation was -0.58%.

`CC(=O)c1ccc(-c2ccc(Cn3c(C)nc4cc(N)c(C)nc43)cc2)cc1` was tested. Which activation did it give?
Its activation is 0.89%.

Which activation does the source give for `Cc1ccccc1NC(=S)NNC(=O)c1cccc(Br)c1` here?
The activation was 2.03%.

With `CC(C)(C)NC(=O)CN1CCC(NC(=O)C23CC4CC(CC(C4)C2)C3)CC1` as the compound, how does the activation read?
Its activation is 2.37%.

Which activation does the source give for `CC(C)n1c(NCc2c[nH]c3ccccc23)nc2ccccc21` here?
The activation was -0.19%.

`C/C=N/N(c1ccccc1)c1ccccc1` was tested. Which activation did it give?
Its activation is 0.69%.

Which activation does the source give for `COc1cccc(NC(=O)COC(=O)CCOc2ccccc2OC)c1` here?
The activation was -1.34%.

How did the activation turn out when `CN1CCN(c2cc3c(cc2F)c(=O)c(C(=O)O)cn3CCF)CC1` was run?
The activation was 1.93%.

`CCOC(=O)C1(Cc2cccc(OC)c2)CCN(C(C)COC)CC1` (stereo not drawn) was tested. Which activation did it give?
The activation was -0.77%.

With `COc1ccc(/C=N/NC(=O)C(C)N(c2ccc(OC)cc2)S(C)(=O)=O)cc1` (stereo not drawn) as the compound, how does the activation read?
Its activation is 0.5%.

With `CCN1/C(=C/C(=S)Nc2ccccc2)Sc2ccccc21` as the compound, how does the activation read?
The activation was -1.89%.

With `COCc1cc(=O)[nH]c(SC)n1` as the compound, how does the activation read?
Its activation is 1.98%.

`CC1=CC2=NC(=O)/C(=C/c3coc4ccccc4c3=O)C(=N)N2O1` was tested. Which activation did it give?
Its activation is 35.5% (active).

`CCN(CC)c1ccc2cc(C(N)=O)/c(=N\NC(=O)c3ccncc3)oc2c1` was tested. Which activation did it give?
Its activation is 31.1% (active).

With `Cc1cccc(OCC(=O)NC(=S)Nc2ccccc2N2CCOCC2)c1` as the compound, how does the activation read?
Its activation is -0.19%.

For `Cc1cc(N2CCN(c3ccc(F)cc3)CC2)n2ncnc2n1`, which activation is on record?
Its activation is 1.97%.

Which activation does the source give for `CC(C[N+](C)(C)C)OC(N)=O` (stereo not drawn) here?
Its activation is 0.21%.
